# From ChEMBL document CHEMBL1134335, “Structure-activity relationships of pyridoxal phosphate derivatives as potent and selective antagonists of P2X1 receptors” (J Med Chem, 2001)
# Activity calls are given as the source filed them. The rule behind the calls is not given here.
# Key:
# [1] = biological target: T1, P2X purinoceptor 7 (Homo sapiens) (UniProt Q99572); assay: Percent inhibition of ATP-induced K+ efflux (with cations) in adherent HEK293 cells expressing human P2X7 receptor; format: functional, cell-based; conditions: concentration not given here
# T1 sequence (whole entry): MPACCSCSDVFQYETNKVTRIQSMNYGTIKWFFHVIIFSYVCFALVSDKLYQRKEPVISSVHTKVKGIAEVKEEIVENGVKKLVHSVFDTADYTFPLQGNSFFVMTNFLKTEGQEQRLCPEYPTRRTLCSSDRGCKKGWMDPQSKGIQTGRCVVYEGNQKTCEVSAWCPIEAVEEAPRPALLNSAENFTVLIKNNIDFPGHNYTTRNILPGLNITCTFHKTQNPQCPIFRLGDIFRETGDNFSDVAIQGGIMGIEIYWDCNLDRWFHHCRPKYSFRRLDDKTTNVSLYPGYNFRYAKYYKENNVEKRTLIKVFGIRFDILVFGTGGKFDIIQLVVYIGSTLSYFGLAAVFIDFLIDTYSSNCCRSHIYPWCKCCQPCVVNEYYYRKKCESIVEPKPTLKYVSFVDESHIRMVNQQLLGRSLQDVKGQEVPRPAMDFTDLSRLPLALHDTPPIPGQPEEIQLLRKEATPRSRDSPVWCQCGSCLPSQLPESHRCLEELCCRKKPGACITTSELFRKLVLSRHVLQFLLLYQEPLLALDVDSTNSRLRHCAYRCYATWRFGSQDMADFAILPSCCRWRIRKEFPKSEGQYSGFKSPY
# In short: (§1)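 Adherent HEK293 cells stably expressing human P2X7, grown to 90% confluence, in saline with 1 mM MgCl₂ and 1.5 mM CaCl₂ (pH 7.5). Pretreated with 30 µM compound, then 3 mM ATP for 10 min at 37 °C. Cell K⁺ was extracted in 10% HNO₃ for 2 h and read by atomic absorbance relative to untreated cells. n=3, each in duplicate.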
# [2] = biological target: T1, P2X purinoceptor 7 (Homo sapiens); assay: Percentage inhibition of ATP-induced K+ efflux (cation free) in adherent HEK293 cells expressing human P2X7 receptor; format: functional, cell-based; conditions: concentration not given here
# In short: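 Adherent HEK293 cells stably expressing human P2X7, in divalent cation-free saline (no added MgCl₂ or CaCl₂; pH 7.5). Pretreated with 30 µM compound, then 3 mM ATP for 10 min at 37 °C. Residual cell K⁺ was extracted in 10% HNO₃ for 2 h and measured by atomic absorbance against untreated cells. n=3, each in duplicate.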
# P2Y purinoceptor 1 = P2Y purinoceptor 1 (Meleagris gallopavo, UniProt P49652); assay: Inhibition of 10 nM 2-MeS-ADP-stimulated phospholipase C in turkey erythrocyte membranes using [3H]inositol; format: functional, cell membranes
# In short: (§2)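 Turkey erythrocytes labelled 18-24 h at 37 °C with 2-[³H]myo-inositol in inositol-free DMEM, then lysed hypotonically (5 mM sodium phosphate pH 7.4, 5 mM MgCl₂, 1 mM EGTA) to make ghosts. Ghosts were incubated 5 min at 30 °C in pH 7.0 Hepes/KCl buffer with 1 µM GTPγS and 10 nM 2-MeSADP. Total [³H]inositol phosphates were measured by anion-exchange chromatography; 3-8 independent determinations.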
# [3] = biological target: T1, P2X purinoceptor 7 (Homo sapiens); assay: Percent inhibition of ATP-induced K+ efflux (ethidium influx) in suspended HEK293 cells expressing human P2X7 receptor; format: functional, cell-based; conditions: concentration not given here
# In short: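 Trypsinised HEK293 cells stably expressing human P2X7 were suspended in divalent cation-free saline in a stirred cuvette at 37 °C with 20 µM ethidium bromide. Cells were treated with 30 µM compound, then 300 µM ATP.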
# P2X purinoceptor 1 = biological target: T2, P2X purinoceptor 1 (Rattus norvegicus, UniProt P47824); assay: Inhibition of inward ion current elicited by ATP at P2X1 receptor expressed in Xenopus oocytes; format: functional, cell-based, Oocyte
# T2 sequence (P47824 whole entry): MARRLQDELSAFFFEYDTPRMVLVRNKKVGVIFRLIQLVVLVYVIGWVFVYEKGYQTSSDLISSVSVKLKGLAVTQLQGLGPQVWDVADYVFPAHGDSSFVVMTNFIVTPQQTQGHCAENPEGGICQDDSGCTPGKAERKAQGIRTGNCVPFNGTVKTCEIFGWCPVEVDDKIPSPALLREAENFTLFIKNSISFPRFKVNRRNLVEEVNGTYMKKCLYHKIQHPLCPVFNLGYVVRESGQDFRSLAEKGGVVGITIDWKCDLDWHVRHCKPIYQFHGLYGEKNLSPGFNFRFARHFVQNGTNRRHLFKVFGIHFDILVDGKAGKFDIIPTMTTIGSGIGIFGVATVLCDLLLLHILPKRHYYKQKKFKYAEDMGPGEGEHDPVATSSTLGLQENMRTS
# P2X purinoceptor 2 = biological target: T3, P2X purinoceptor 2 (Rattus norvegicus, UniProt P49653); assay: Inhibition of inward ion current elicited by ATP at P2X2 receptor expressed in Xenopus oocytes; format: functional, cell-based, Oocyte
# T3 sequence (P49653 whole entry): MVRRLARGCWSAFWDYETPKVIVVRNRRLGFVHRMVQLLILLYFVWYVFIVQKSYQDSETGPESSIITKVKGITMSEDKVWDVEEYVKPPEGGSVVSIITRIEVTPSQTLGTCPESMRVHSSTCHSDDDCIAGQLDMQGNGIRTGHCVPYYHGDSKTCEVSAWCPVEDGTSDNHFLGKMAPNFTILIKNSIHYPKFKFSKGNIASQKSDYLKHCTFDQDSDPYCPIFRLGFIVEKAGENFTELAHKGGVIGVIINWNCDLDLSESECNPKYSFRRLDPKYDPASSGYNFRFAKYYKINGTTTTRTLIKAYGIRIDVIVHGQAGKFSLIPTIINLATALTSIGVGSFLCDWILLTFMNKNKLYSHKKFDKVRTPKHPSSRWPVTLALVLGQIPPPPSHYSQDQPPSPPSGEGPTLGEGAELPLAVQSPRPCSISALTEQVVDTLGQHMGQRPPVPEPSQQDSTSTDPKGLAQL
# P2X purinoceptor 3 = biological target: T4, P2X purinoceptor 3 (Rattus norvegicus, UniProt P49654); assay: Inhibition of inward ion current elicited by ATP was determined at recombinant P2X3 receptor expressed in Xenopus oocytes; format: functional, cell-based, Oocyte
# T4 sequence (P49654 whole entry): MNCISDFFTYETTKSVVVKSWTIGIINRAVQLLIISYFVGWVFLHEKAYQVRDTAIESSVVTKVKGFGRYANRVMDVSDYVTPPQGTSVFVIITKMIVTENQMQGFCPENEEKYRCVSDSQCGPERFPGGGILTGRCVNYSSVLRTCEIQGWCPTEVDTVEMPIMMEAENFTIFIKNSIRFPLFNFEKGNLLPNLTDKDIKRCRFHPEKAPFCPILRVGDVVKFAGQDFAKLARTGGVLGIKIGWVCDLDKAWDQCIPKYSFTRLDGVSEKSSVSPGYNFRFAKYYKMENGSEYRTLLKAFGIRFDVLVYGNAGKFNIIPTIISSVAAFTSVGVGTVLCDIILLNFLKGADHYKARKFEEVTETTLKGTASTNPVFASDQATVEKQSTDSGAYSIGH
# [4] = biological target: T5, P2X purinoceptor 1 (Rattus norvegicus) (UniProt P47824); assay: Inhibition of inward ion current elicited by ATP at P2X1 receptor expressed in Xenopus oocytes at 10 uM; format: functional, cell-based; conditions: Oocyte
# T5 sequence (whole entry): T2 sequence (P47824 whole entry)
# [5] = biological target: T6, P2X purinoceptor 2 (Rattus norvegicus) (UniProt P49653); assay: Inhibition of inward ion current elicited by ATP at P2X2 receptor expressed in Xenopus oocytes; IA means inactive; format: functional, cell-based; conditions: Oocyte
# T6 sequence (whole entry): T3 sequence (P49653 whole entry)
# [6] = biological target: P2Y purinoceptor 1 (Meleagris gallopavo) (UniProt P49652); assay: Inhibition of 10 nM 2-MeS-ADP-stimulated phospholipase C in turkey erythrocyte membranes using [3H]inositol; IA means inactive; format: functional, cell membranes; in short: as §2
# [7] = biological target: T7, P2X purinoceptor 3 (Rattus norvegicus) (UniProt P49654); assay: Inhibition of inward ion current elicited by ATP at recombinant P2X3 receptor expressed in Xenopus oocytes at 10 uM; format: functional, cell-based; conditions: Oocyte
# T7 sequence (whole entry): T4 sequence (P49654 whole entry)
# [8] = biological target: T5, P2X purinoceptor 1 (Rattus norvegicus); assay: Inhibition of inward ion current elicited by ATP at P2X1 receptor expressed in Xenopus oocytes; IA means inactive; format: functional, cell-based; conditions: Oocyte
# [9] = biological target: T7, P2X purinoceptor 3 (Rattus norvegicus); assay: Inhibition of inward ion current elicited by ATP at P2X3 receptor expressed in Xenopus oocytes; IA means inactive; format: functional, cell-based; conditions: Oocyte
# [10] = biological target: T1, P2X purinoceptor 7 (Homo sapiens); assay: Inhibition of ATP-induced K+ efflux (with cations) in adherent HEK293 cells expressing human P2X7 receptor; format: functional, cell-based; conditions: concentration not given here; in short: as §1
# P2Y purinoceptor 1, sequence (P49652 whole entry): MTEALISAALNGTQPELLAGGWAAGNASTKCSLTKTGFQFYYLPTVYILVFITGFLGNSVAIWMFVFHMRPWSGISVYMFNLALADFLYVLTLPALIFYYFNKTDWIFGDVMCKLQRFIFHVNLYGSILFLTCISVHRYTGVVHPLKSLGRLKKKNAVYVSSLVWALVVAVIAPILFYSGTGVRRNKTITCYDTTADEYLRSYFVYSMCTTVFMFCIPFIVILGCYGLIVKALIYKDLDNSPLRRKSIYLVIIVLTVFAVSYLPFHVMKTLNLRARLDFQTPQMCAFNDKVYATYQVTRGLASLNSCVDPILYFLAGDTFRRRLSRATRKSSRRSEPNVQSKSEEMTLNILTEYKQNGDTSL
# P2Y purinoceptor 1 (Meleagris gallopavo), sequence (P49652 whole entry): as above
Compound,inhibition [1] [%],inhibition [2] [%],IC50 (P2Y purinoceptor 1) [nM],inhibition [3] [%],IC50 (P2X purinoceptor 1) [nM],IC50 (P2X purinoceptor 2) [nM],IC50 (P2X purinoceptor 3) [nM],other results
Cc1nc(/N=N/c2cc(CP(=O)(O)O)cc(CP(=O)(O)O)c2)c(CP(=O)(O)O)c(C=O)c1O,0,-5,14500,84,11,280,25,
Cc1nc(/N=N/c2cc(C(=O)O)ccc2C(=O)O)c(CP(=O)(O)O)c(C=O)c1O,,,,,37,486,330,
Cc1nc(/N=N/c2ccc(C(=O)O)cc2)c(COP(=O)(O)O)c(C=O)c1O,,,100000,,9.4,11900,140,
Cc1nc(/N=N/c2cc(S(=O)(=O)O)ccc2S(=O)(=O)O)c(COP(=O)(O)O)c(COP(=O)(O)O)c1O,-1,-7,100000,15,,,,inhibition [4]: 27%
Cc1nc(/N=N/c2ccc(C(=O)O)cc2)c2c(c1O)COP(=O)(O)OC2,,,,,,,,inhibition [4]: 39%
Cc1nc(/N=N/c2cc(S(=O)(=O)O)ccc2S(=O)(=O)O)c2c(c1O)COP(=O)(O)OC2,-1,-5,,17,,,,IA [5]: inactive; Inhibition activity [6]: inactive
Cc1nc(/N=N/c2cc(S(=O)(=O)O)ccc2Cl)c(COP(=O)(O)O)c(COP(=O)(O)O)c1O,-1,-5,100000,12,,,,inhibition [7]: 30%; inhibition [4]: 78%
Cc1nc(/N=N/c2ccc(C(=O)O)cc2)c(CCP(=O)(O)O)c(C=O)c1O,,,100000,,20,2400,145,
CC(=O)Oc1c(C)nc(/N=N/c2cc(S(=O)(=O)O)ccc2S(=O)(=O)O)c2c1COP(=O)(O)OC2,,,,,,,,IA [8]: inactive
Cc1nc(/N=N/c2ccccc2)c2c(c1O)COP(=O)(O)OC2,,,,,,,,Inhibition activity [6]: inactive; IA [8]: inactive
Cc1nc(/N=N/c2cc(S(=O)(=O)O)ccc2Cl)c2c(c1O)COP(=O)(O)OC2,,,,,,,,inhibition [4]: 43%
Cc1nc(/N=N/c2ccc(C(=O)O)cc2)c(CP(=O)(O)O)c(C=O)c1O,,,,,8.1,150,128,
CNc1ncnc2c1ncn2[C@H]1C[C@H](OP(=O)(O)O)[C@@H](COP(=O)(O)O)O1,37,24,,100,,,,
Cc1nc(/N=N/c2cc(S(=O)(=O)O)ccc2Cl)c(CP(=O)(O)O)c(C=O)c1O,-5,-8,,40,,,,
Cc1nc(/N=N/c2ccc(P(=O)(O)O)cc2)c(CP(=O)(O)O)c(C=O)c1O,,,27000,,12,948,36,
Cc1nc(/N=N/c2ccccc2)c(COP(=O)(O)O)c(COP(=O)(O)O)c1O,,,> 100000,,,,,inhibition [4]: 50%
Cc1ncc(COP(=O)(O)O)c(COP(=O)(O)O)c1O,,,,,,,,Inhibition activity [6]: inactive; IA [8]: inactive
Cc1ncc2c(c1O)COP(=O)(O)OC2,,,,,,,,IA [5]: inactive; Inhibition activity [6]: inactive; IA [9]: inactive
Cc1nc(/N=N/c2cc(S(=O)(=O)O)ccc2S(=O)(=O)O)c(COP(=O)(O)O)c(C=O)c1O [ISOPPADS],,67,21400,100,43,398,,inhibition [10]: 81%
Cc1nc(/N=N/c2cc(S(=O)(=O)O)ccc2S(=O)(=O)O)c(CP(=O)(O)O)c(C=O)c1O,51,28,46000,100,12,1100,340,
